A selection: hits, their analogues and other compounds. The true share with any hit is near 4.7%.
MrgX1 antagonist = human MrgX1 receptor antagonism, primary screen; AID 588676; MRGX1-HEK293 calcium flux, Fluo-4, BAM8-22 antagonism; active compounds read low; B-score at 10 µM; Q96LB2; 1.3% of 310,000 active;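 active = calcium-response B-score plate-corrected more than 3 library SD below zero, starting fluorescence within 5 deviations, no agonist response on first addition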;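 also: peak minus trough fluorescence over baseline after final BAM8-22 challenge near maximal dose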
Target sequence (Q96LB2 whole entry, looked up): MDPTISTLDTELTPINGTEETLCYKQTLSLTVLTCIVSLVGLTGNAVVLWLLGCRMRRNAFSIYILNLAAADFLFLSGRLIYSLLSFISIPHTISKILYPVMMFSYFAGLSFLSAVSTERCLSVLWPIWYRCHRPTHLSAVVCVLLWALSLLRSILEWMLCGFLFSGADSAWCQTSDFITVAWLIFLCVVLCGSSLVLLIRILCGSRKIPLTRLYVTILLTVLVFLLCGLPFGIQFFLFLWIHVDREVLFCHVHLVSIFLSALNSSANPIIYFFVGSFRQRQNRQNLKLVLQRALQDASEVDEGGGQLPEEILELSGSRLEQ
RGS4 block = human RGS4 inhibition; P49798; HEK293 M3R/RGS4 inducible, Fluo-4 calcium flux; active compounds read high; triggered by carbachol at its EC20; B-score at 10 µM; 0.45% of 310,000 active; AID 463165;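 active = B-score, a plate-corrected calcium signal, over three deviations above library mean, with baseline fluorescence within five deviations of library mean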;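 also: RGS4 expression induced by doxycycline in cells with stable M3 receptor; B-score is computed from the integrated fluorescence ratio over baseline after carbachol; higher B-score means a larger calcium signal and so more RGS4 inhibition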
Target sequence (P49798 whole entry, looked up): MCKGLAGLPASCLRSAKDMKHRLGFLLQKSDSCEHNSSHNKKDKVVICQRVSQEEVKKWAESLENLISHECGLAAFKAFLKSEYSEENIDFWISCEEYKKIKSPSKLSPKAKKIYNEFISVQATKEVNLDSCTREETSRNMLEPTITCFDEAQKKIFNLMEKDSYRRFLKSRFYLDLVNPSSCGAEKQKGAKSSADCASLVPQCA
MrgX1 agonist = activates human MrgX1 receptor signaling; MrgX1-HEK293 cells, Fluo-4 calcium fluorescence, agonist mode; active compounds read high; B-score at 10 µM; 0.44% of 310,000 active; AID 588627;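 active = calcium response B-score plate-corrected fluorescence ratio at least 3 library SD, with starting fluorescence B-score inside 5 SD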
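Test system: Stable human MrgX1 HEK293 cell line | Schedule: Overnight plating before 1 h dye loading | Read-out basis: Baseline-normalised fluorescence change ratio, B-scored | Detection: Kinetic calcium dye fluorescence, Fluo-4 NW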
RGS4 pot = potentiators or activators of RGS4; AID 463111; HEK293 M3R/inducible RGS4, carbachol calcium flux Fluo4; active compounds read low; B-score at 10 µM; 0.92% of 310,000 active;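 active = B-score of the integrated calcium signal more than 4 SD below the library mean, with starting fluorescence not abnormally high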;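 also: negative B-score means reduced calcium response which marks RGS4 activation or potentiation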
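Assay system: HEK293 FlpIn-TREx cells, stable M3R, doxycycline-inducible RGS4 / Probe or stimulus: carbachol, ECmax concentration / Times: overnight RGS4 induction, 30 min dye load 37 °C, 20 min compound RT / Signal: kinetic calcium fluorescence imaging with Fluo4-AM dye, 2 µM / Measure: Agonist-evoked peak-minus-minimum fluorescence over baseline, integrated ratio, B score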
Cl transport mod = modulators of human KCC2 chloride dependent transport | KCC2 cells, thallium flux FluoZin-2 fluorescence | Q9H2X9 | B-score of Tl+ flux slope (higher = more flux/activation; lower = inhibition) at 10 µM | 2.2% of 190,000 active | AID 1456;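 active = thallium flux slope and its plate-corrected score both differing from the plate sample mean at a set confidence after two filtering rounds, in either direction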;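 also: slope of fluorescence scaled to starting intensity during 10 to 20 s after thallium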
MrgX1 allo act = allosterically activates human MrgX1 receptor signaling; AID 588675; MrgX1-HEK293, Fluo-4 calcium flux, FDSS; active compounds read high; B-score at 10 µM; 0.63% of 310,000 active;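 active = plate-corrected calcium response at least 3 library SD above typical, normal starting fluorescence, not activating the receptor alone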;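 also: compound read alongside a low EC10 to EC30 dose of BAM8-22 agonist; peak minus trough fluorescence over baseline measured at the second addition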
Hits are given with their value; i = inactive; nt = not tested or not shown; ! = repeats disagree.

SMILES	MrgX1 antagonist	RGS4 block	MrgX1 agonist	RGS4 pot	Cl transport mod	MrgX1 allo act
O=C(Nc1nc2c(F)cc(F)cc2s1)c1ccc([N+](=O)[O-])o1	i	i	i	i	nt	8.6
CCOC(=O)c1ccc(Nc2ncccc2[N+](=O)[O-])cc1	-5.8	i	i	i	i	i
N#Cc1nc(Cc2cccc3ccccc23)oc1NCCCn1ccnc1	i	i	i	i	-3.4	i
Cc1nc(C)c(-c2nnc(-c3ccc(C(C)(C)C)cc3)o2)cc1C(=O)NN	-6.01	i	i	i	i	i
COc1ccc(C(=O)CC(=O)c2ccc(F)cc2)cc1	i	i	i	i	nt	i
C/C(=N\OC(=O)NC(C)C)c1sc(-c2ccc(Cl)cc2)nc1C	i	i	i	i	i	17.1
COCc1ccc(C(=O)NC2CC(C)(C)Cc3c2cnn3-c2ccc(OC)cc2)o1 (centres undefined)	i	i	i	i	nt	i
CCCCN(C(=O)c1cccc(S(=O)(=O)N2CCN(C)CC2)c1)c1c(N)n(CCCC)c(=O)[nH]c1=O	i	i	i	i	nt	i
CC(=O)Nc1ccc(S(=O)(=O)NCCC(=O)OCc2csc(CC(=O)Nc3ccccc3C)n2)cc1	-4.54	i	i	i	nt	i
COc1ccccc1N/C=C/c1onc(C)c1[N+](=O)[O-]	-6.5	i	i	i	nt	i
CN(C)CC/C=C1/c2ccccc2Sc2c(O)cc(Cl)cc21	i	i	i	-7.34	i	i
Cc1cc(/C=C(/C#N)c2nc3ccccc3[nH]2)c(C)n1-c1cccc([N+](=O)[O-])c1	i	i	i	-7.1	nt	i
O=C(CCl)N(c1ccccc1)C1CCCCC1	i	i	i	-7.04	i	i
C#CCn1cc(Cl)cc(C(=O)Nc2ccccc2)c1=O	i	i	i	i	nt	i
CC(=O)Nc1ccc(SCC(=O)OCC(=O)NC(=O)NCCC(C)C)cc1	-7.35	i	i	i	i	i
Cc1cc(C(=O)CCC(=O)N2CCN(c3ccccc3)CC2)c(C)s1	i	i	i	i	nt	i
Cc1ccc(C(=O)CN(CCCC(N)=O)C(=O)c2ccncc2)cc1	i	nt	i	nt	nt	i
CC(C)NC(=O)CCn1ccc2cc(S(=O)(=O)N3CCCC3)ccc21	i	i	i	i	nt	i
CCCN(Cc1ccc(N(CC)CC)cc1)CC1CC1	i	i	i	-7.12	i	i
O=C(CNS(=O)(=O)c1ccc(Br)s1)NCc1ccccc1	i	i	i	i	nt	i
CCC(c1nnc(SCC(=O)Nc2nnc(-c3ccccc3)o2)o1)N(C)C (centres undefined)	i	i	i	i	i	i
CCOc1ccc(C2=Nn3c(nnc3-c3ccccc3OC)SC2)cc1	i	i	i	i	i	i
CCOc1ccccc1NC(=O)c1ccc(Cl)c(NC(=O)CC(c2ccccc2)c2ccccc2)c1	i	i	i	i	nt	i
Cc1ccc(SCCNC(=O)c2ccc(C)c([N+](=O)[O-])c2)cc1	i	i	i	-7	nt	i
CC1=NN(c2ccccc2)C(=O)/C1=C/c1c(O)n(-c2ccc(F)c(Cl)c2)[nH]c1=O	i	i	i	i	-8.3	i
SMILES	MrgX1 antagonist	RGS4 block	MrgX1 agonist	RGS4 pot	Cl transport mod	MrgX1 allo act
CCCCCCCCCCCCCCCC[N+](C)(C)CCN(Cc1ccc(OC)cc1)c1ncccn1	i	nt	56	nt	nt	i
COC(=O)CNC(=O)Cn1c(=O)n(Cc2ccc(F)cc2)c(=O)c2sccc21	i	i	i	i	nt	i
Cc1c(C(=O)O)c(=S)sn1CCOc1ccccc1	nt	i	nt	i	-2.5	nt
CCN(CC)C(=O)Cn1cc(S(=O)(=O)CC(=O)Nc2ccccc2F)c2ccccc21	i	i	i	i	nt	i
CN(Cc1cnn(C)c1)C(=O)c1cc(COc2c(F)cccc2F)on1	i	i	i	i	nt	i
Cc1ccc(-c2nn(-c3ccccc3)cc2C=C2C(=O)CC(C)(C)CC2=O)cc1	i	11	i	i	i	i
O=C(CN1C(=O)/C(=C/c2ccco2)SC1=S)NC1CCS(=O)(=O)C1 (centres undefined)	i	i	i	i	nt	i
CCOC(=O)C1CCCN(C(=O)/C(=C/c2ccco2)NC(=O)c2ccccc2)C1 (centres undefined)	i	i	i	-7	nt	i
CC1CC(C)(C)CC2(C1)NC(=O)N(CC(=O)Nc1ccc(N3CCCCC3)cc1)C2=O (centres undefined)	i	i	i	i	nt	i
COc1cc(NC(=O)CSc2nc(=O)n(CCN3CCOCC3)c3c2CCCC3)cc(OC)c1	i	i	i	i	nt	i
O=c1oc2ccccc2c(Nc2ccccc2O)c1[N+](=O)[O-]	i	i	i	i	i	i
OC1(c2cccs2)CN(c2ccc(Cl)cc2)C2=[N+]1CCCS2 (centres undefined)	i	i	28	i	i	i
CC(C)[C@H](NC(=O)c1ccccc1)C(=O)OCC(=O)c1ccc(S(=O)(=O)N2CCCCC2)cc1	i	i	i	i	nt	i
CCCCCCCC(=O)NNC(=O)c1c(O)c2ccccc2[nH]c1=O	i	i	i	i	i	i
Cc1ccc(-c2cc(-c3n[nH]c(=S)o3)c3ccccc3n2)cc1	i	i	i	i	17	i
CSc1nc(-c2ccccc2)nc(N2CCOCC2)c1C(C)=O	i	i	i	i	i	i
O=C1CC(=Nc2ccccc2)NN1c1ccccc1	i	i	i	i	i	7.36
CCOC(=O)CCNC(=O)Nc1cc2nc(C)n(Cc3cccc(Cl)c3)c2nc1C	i	i	i	i	nt	i
Cc1ccc(C2C3CN(C(C)C)CC=C3C(C#N)=C(N)C2(C#N)C#N)cc1 (centres undefined)	i	i	i	-7.08	nt	i
COc1ccccc1-c1nc2c(c(SCC(=O)N3CCCCC3)n1)Cc1c(CO)cnc(C)c1O2	i	i	i	-8.1	nt	i
Cc1ccc(NC(=O)COc2ccccc2C(=O)NCCN(C)C)cc1	i	i	i	i	i	i
CC1=CC(C)(C)n2c(O)c(N=NC(N)=S)c3cccc1c32	i	i	i	i	5.89	i
CC(=O)OC(C[N+]1(C)CCCCCC1)c1ccccc1 (centres undefined)	i	i	i	-7	nt	i
O=S(=O)(c1ccccc1F)N1CCC(c2nc3ccccc3[nH]2)CC1	i	i	i	i	nt	i
CC1CC(c2ccccc2)n2nc(NC(=O)c3ccco3)nc2N1 (centres undefined)	i	i	i	i	i	i
N#Cc1nc(Cc2cccc3ccccc23)oc1N1CCCCC1	i	i	i	i	-6.1	i
CNc1sc(C(=O)c2cccs2)c(N)c1-c1nc2ccccc2s1	i	i	i	i	i	i
Cc1ccccc1N=Nc1c(C)[nH]n(-c2ccccc2)c1=O	nt	nt	nt	nt	i	nt

Source: PubChem BioAssay (several laboratories)
